Data: ChEMBL document CHEMBL1153905, “Functionalized 3-benzylidene-indolin-2-ones: inducers of NAD(P)H-quinone oxidoreductase 1 (NQO1) with antiproliferative activity” (Bioorg Med Chem, 2009)
Values belong to the molecule of their own block, whether it stands above or below them.

Columns and labels:
[1] = target: NAD(P)H dehydrogenase [quinone] 1 (Mus musculus) (UniProt Q64669); experiment: Induction of NQO1 activity in mouse Hepa-1c1c7 cells assessed as induction ratio at 0.01 uM after 48 hrs by MTT assay relative to control; type: cell-based
NAD(P)H dehydrogenase [quinone] 1 (Mus musculus), sequence (Q64669 whole entry): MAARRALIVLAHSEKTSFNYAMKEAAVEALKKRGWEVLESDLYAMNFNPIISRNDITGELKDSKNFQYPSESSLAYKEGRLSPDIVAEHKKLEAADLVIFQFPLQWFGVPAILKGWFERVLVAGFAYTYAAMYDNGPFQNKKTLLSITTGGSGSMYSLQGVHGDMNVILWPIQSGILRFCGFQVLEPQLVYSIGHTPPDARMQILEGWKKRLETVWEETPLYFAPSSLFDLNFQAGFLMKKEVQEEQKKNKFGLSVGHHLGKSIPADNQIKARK
In short: (§1)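 Hepa1c1c7 cells, 10,000 per well, 24 h, were then treated 48 h (DMSO ≤0.5%). Digitonin/EDTA lysates were assayed for menadione-dependent MTT-formazan formation using a G6P/G6PDH NADPH-generating mix with FAD at pH 7.4. The reaction ran 5 min, was stopped with dicoumarol, and read at A590. Degree of induction = (A test − blank)/(A control − blank). Ratios were read off the induction–concentration plot at the EROD test concentration.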

[2] = target: NAD(P)H dehydrogenase [quinone] 1 (Mus musculus) (UniProt Q64669); experiment: Induction of NQO1 activity in mouse Hepa-1c1c7 cells assessed as drug level required to double basal enzyme activity after 48 hrs by MTT assay; type: cell-based
In short: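 Hepa1c1c7 cells were grown in α-MEM with charcoal-treated FCS, 10,000 per well, 24 h. Compound was given 48 h (DMSO ≤0.5%) over a 10–100-fold range below cytotoxic levels, up to 25 µM. Cells were lysed with digitonin/EDTA. NQO1 was assayed by menadione-driven MTT reduction (G6P/G6PDH/NADP, FAD, Tris pH 7.4), quenched with dicoumarol, A590. CD is the concentration doubling basal activity, taken from the induction–concentration plot; mean ± SD, n = 3.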

[3] = target: T1, CYP1A1 (Mus musculus, UniProt P00184); experiment: Induction of CYP1A1 activity in mouse Hepa-1c1c7 cells assessed as induction ratio at 0.01 uM after 48 hrs by EROD assay relative to control; type: ADME, cell-based
T1 sequence (P00184 whole entry): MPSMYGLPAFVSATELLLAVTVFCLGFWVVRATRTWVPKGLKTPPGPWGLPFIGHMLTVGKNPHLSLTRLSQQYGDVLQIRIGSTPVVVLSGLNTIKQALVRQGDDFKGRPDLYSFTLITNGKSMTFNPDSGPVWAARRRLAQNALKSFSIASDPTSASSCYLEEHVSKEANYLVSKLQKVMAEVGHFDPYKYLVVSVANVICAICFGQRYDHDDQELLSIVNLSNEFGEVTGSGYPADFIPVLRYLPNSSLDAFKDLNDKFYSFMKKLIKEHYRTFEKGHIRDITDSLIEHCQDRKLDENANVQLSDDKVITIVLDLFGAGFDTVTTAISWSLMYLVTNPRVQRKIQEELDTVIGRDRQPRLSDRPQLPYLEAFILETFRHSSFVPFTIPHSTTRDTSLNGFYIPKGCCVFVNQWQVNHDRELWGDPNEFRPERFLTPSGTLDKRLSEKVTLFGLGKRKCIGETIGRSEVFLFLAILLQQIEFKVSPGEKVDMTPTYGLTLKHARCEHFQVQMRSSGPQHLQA

[4] = Ratio of induction of NQO1 activity to induction of CYP1A1 activity in mouse Hepa-1c1c7 cells at 0.01 uM after 48 hrs
[5] = Cytotoxicity against mouse Hepa-1c1c7 cells after 48 hrs by MTT assay; type: cell-based; details: hepa-1c1c7, 48 h
In short: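 Murine hepatoma cells in α-MEM with 10% heat- and charcoal-treated fetal calf serum, passages 6–17; MTT read-out as for the cancer lines but with 48 h compound exposure. Highest concentration tested 25 µM. IC50 from survival-versus-concentration curve; mean and SD, n = 3.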

[6] = Ratio of induction of NQO1 activity to induction of CYP1 activity in mouse Hepa-1c1c7 cells at 50 nM after 48 hrs
[7] = target: T1, CYP1A1; experiment: Induction of CYP1A1 activity in mouse Hepa-1c1c7 cells assessed as induction ratio at 50 nM after 48 hrs by EROD assay relative to control; type: ADME, cell-based
In short: (§2)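 Hepa1c1c7 cells were seeded at 10,000 per well and grown 24 h. They were then exposed 48 h to compound (final DMSO 0.5% v/v) at about 4 × the NQO1 CD. After a PBS wash, cells got 5 µM 7-ethoxyresorufin plus 2 mM salicylamide in medium, 37 °C, 40 min. Resorufin was read at ex 530/em 590 nm, corrected for compound fluorescence. Ratio = (F treated − blank)/(F DMSO control − blank); mean ± SD, n = 3.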

[8] = target: NAD(P)H dehydrogenase [quinone] 1 (Mus musculus) (UniProt Q64669); experiment: Induction of NQO1 activity in mouse Hepa-1c1c7 cells assessed as induction ratio at 50 nM after 48 hrs by MTT assay relative to control; type: cell-based; in short: as §1
[9] = target: T1, CYP1A1; experiment: Induction of CYP1A1 activity in mouse Hepa-1c1c7 cells assessed as induction ratio at 15 uM by EROD assay relative to control; type: ADME, cell-based; in short: as §2
[10] = target: NAD(P)H dehydrogenase [quinone] 1 (Mus musculus) (UniProt Q64669); experiment: Induction of NQO1 activity in mouse Hepa-1c1c7 cells assessed as induction ratio at 15 uM after 48 hrs by MTT assay relative to control; type: cell-based; in short: as §1
[11] = target: T1, CYP1A1; experiment: Induction of CYP1A1 activity in mouse Hepa-1c1c7 cells assessed as induction ratio at 0.5 uM after 48 hrs by EROD assay relative to control; type: ADME, cell-based
In short: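 About 10,000 Hepa1c1c7 cells/well cultured 24 h, then compound (0.5% DMSO final) for 48 h, at roughly 4 × the concentration doubling NQO1 activity. After PBS wash, cells given 5 µM 7-ethoxyresorufin plus 2 mM salicylamide, 37 °C, 40 min; resorufin fluorescence ex 530/em 590 nm, corrected for compound fluorescence. Ratio = (treated − blank)/(DMSO control − blank); mean ± SD, n = 3.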

[12] = target: NAD(P)H dehydrogenase [quinone] 1 (Mus musculus) (UniProt Q64669); experiment: Induction of NQO1 activity in mouse Hepa-1c1c7 cells assessed as induction ratio at 0.5 uM after 48 hrs by MTT assay relative to control; type: cell-based; in short: as §1
[13] = Antiproliferative activity against human CCL186 cells after 72 hrs by MTT assay; type: cell-based; details: CCL186, 72 h
In short: (§3)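 Cells seeded at 10,000 (MCF7), 4000 (HCT116) or 5000 (CCL186) per well and grown 24 h; MCF7 and CCL186 in EMEM with pyruvate, glutamine, 10% FBS; HCT116 in McCoy's 5A with 10% FBS. Compounds from DMSO stocks (≤1% DMSO final), 72 h exposure; MTT 0.5 mg/ml for 3 h, formazan in DMSO read at 590 nm. IC50 from sigmoidal survival curve, three separate occasions.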

[14] = tested on: HCT-116; experiment: Antiproliferative activity against human HCT116 cells after 72 hrs by MTT assay; type: functional, cell-based; details: HCT-116, 72 h; in short: as §3
[15] = tested on: HCT-116; experiment: Cell cycle arrest in human HCT116 cells released from G1 block assessed as accumulation at G1 phase at 2.5 uM after 24 hrs by flow cytometry; type: functional
[16] = tested on: HCT-116; experiment: Cell cycle arrest in human HCT116 cells released from G1 block assessed as accumulation at sub G1 phase at 2.5 uM after 24 hrs by flow cytometry; type: functional
[17] = tested on: HCT-116; experiment: Cell cycle arrest in human HCT116 cells released from G2 block assessed as accumulation at G2/M phase at 2.5 uM after 24 hrs by flow cytometry; type: functional
[18] = tested on: HCT-116; experiment: Cell cycle arrest in human HCT116 cells released from G1 block assessed as accumulation at G2/M phase at 2.5 uM after 24 hrs by flow cytometry; type: functional
[19] = tested on: MCF7; experiment: Selectivity ratio of IC50 for human CCL186 cells to IC50 for human MCF7 cells
In short: (§4)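 MTT assay. MCF7 and CCL186 cells were grown in EMEM/10% FBS, HCT116 in McCoy's 5A/10% FBS. Seeding was 10,000 (MCF7), 4000 (HCT116) and 5000 (CCL186) cells per well, 24 h. Compound exposure was 72 h, DMSO ≤1% final. MTT 0.5 mg/ml for 3 h, formazan dissolved in DMSO, A590. IC50 came from sigmoidal survival curves, with 3 separate occasions per concentration. Ratio = IC50 CCL186 / IC50 of the cancer line.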

[20] = tested on: HCT-116; experiment: Cell cycle arrest in human HCT116 cells released from G2 block assessed as accumulation at sub G1 phase at 2.5 uM after 24 hrs by flow cytometry; type: functional
[21] = Selectivity ratio of IC50 for human CCL186 cells to IC50 for human HCT116 cells; type: ADME, cell-based, HCT-116; details: CCL186 cells and HCT116 cells, read-out: Ratio IC50; in short: as §4
[22] = tested on: HCT-116; experiment: Cell cycle arrest in human HCT116 cells released from G2 block assessed as accumulation at G1 phase at 2.5 uM after 24 hrs by flow cytometry; type: functional
[23] = tested on: HCT-116; experiment: Cell cycle arrest in human HCT116 cells released from G1 block assessed as accumulation at S phase at 2.5 uM after 24 hrs by flow cytometry; type: functional
[24] = tested on: HCT-116; experiment: Cell cycle arrest in human HCT116 cells released from G2 block assessed as accumulation at S phase at 2.5 uM after 24 hrs by flow cytometry; type: functional
[25] = tested on: MCF7; experiment: Antiproliferative activity against human MCF7 cells after 72 hrs by MTT assay; type: functional, cell-based; details: MCF7, 72 h; in short: as §3

Ratio [1]: 1.83 | CD [2]: 0.028 µM | fold induction at 48 h, 0.01 µM [3]: 1.13
Compound: O=c1cc(-c2ccccc2)oc2ccc3ccccc3c12 [BETA-NAPHTHOFLAVONE]
Ratio [4]: 1.62

fold induction at 48 h, 0.05 µM [7]: 2.09 | Ratio [8]: 2.88
Compound: O=C1Nc2ccccc2/C1=C1\C(=O)Nc2cc(Cl)ccc21
IC50 [5]: > 25000 nM | Ratio [6]: 1.38

fold induction at 15 µM [9]: 1.89 | Ratio [10]: 5.06
Compound: O=C1Nc2ccccc2/C1=C\c1ccc(F)cc1F
IC50 [5]: > 25000 nM

fold induction at 48 h, 0.5 µM [11]: 1.13 | Ratio [12]: 3.08 | IC50 [14]: 1200 nM | IC50 [25]: 1300 nM
Compound: COc1cccc(/C=C2/C(=O)Nc3cc(OC)ccc32)c1
IC50 [5]: 9800 nM | IC50 [13]: 1800 nM | Activity [15]: 10.56% | Activity [16]: 4.22% | Activity [17]: 43.57% | Activity [18]: 71.54% | Ratio IC50 [19]: 1.5 | Activity [20]: 30.54% | selectivity ratio [21]: 1.4 | Activity [22]: 26.01% | Activity [23]: 13.81% | Activity [24]: 15.36%
